Reference: ChEMBL document CHEMBL3272356, “Adriamycin analogs. Periodate oxidation of adriamycin” (J Med Chem, 1976)
Calls of active or inactive are those of the source. No cut-off for these calls is given here.

Columns and labels:
L1210 [1] = test: Inhibition of RNA synthesis in mouse L1210 cells at < 100 uM preincubated for 3 hrs followed by [3H]-uridine addition measured after 1 hr by scintillation spectrometric analysis; assay type: functional, cell-based
Procedure, shortened: (§1)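 L1210 suspension at 2 × 10^6/ml in 1640 medium with 10% fetal calf serum and 20 mM HEPES, pH 7.2. Drug tested at 100 to 0.100 µM in half-log steps, 3 h at 37° with shaking. Pulse 1 h with 0.5 µCi/ml [3H]thymidine (DNA) or [3H]uridine (RNA). TCA-precipitable counts expressed as % of control; ED50 read from the points bracketing 50%, with the bracketing assays repeated.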

L1210 [2] = test: Inhibition of DNA synthesis in mouse L1210 cells at < 100 uM preincubated for 3 hrs followed by [3H]-thymidine addition measured after 1 hr by scintillation spectrometric analysis; assay type: functional, cell-based; procedure, shortened: as §1
Calf thymus DNA [3] = test: Binding affinity to calf thymus DNA assessed as increase in melting temperature at 2.1 x 10^-5 M by UV spectrophotometric analysis; assay type: nucleic-acid assay; settings: Bos taurus
P388 [4] = test: Antitumor activity against mouse P388 cells allografted in mouse assessed as increase in survival time at 1 mg/kg, ip qd administered for 9 days relative to control; assay type: functional; settings: route intraperitoneal
P388 [5] = test: Antitumor activity against mouse P388 cells allografted in mouse assessed as increase in survival time at 0.5 mg/kg, ip qd administered for 9 days relative to control; assay type: functional; settings: route intraperitoneal
L1210 [6] = test: Inhibition of DNA synthesis in mouse L1210 cells preincubated for 3 hrs followed by [3H]-thymidine addition measured after 1 hr by scintillation spectrometric analysis; assay type: functional; settings: read-out: ED50 (the source's name); procedure, shortened: as §1
P388 [7] = test: Antitumor activity against mouse P388 cells allografted in mouse assessed as increase in survival time at 0.25 mg/kg, ip qd administered for 9 days relative to control; assay type: functional; settings: route intraperitoneal
P388 [8] = test: Antitumor activity against mouse P388 cells allografted in mouse assessed as increase in survival time at 0.06 mg/kg, ip qd administered for 9 days relative to control; assay type: functional; settings: route intraperitoneal
L1210 [9] = test: Inhibition of RNA synthesis in mouse L1210 cells preincubated for 3 hrs followed by [3H]-uridine addition measured after 1 hr by scintillation spectrometric analysis; assay type: functional; settings: read-out: ED50 (the source's name); procedure, shortened: as §1
Calf thymus DNA [10] = test: Binding affinity to calf thymus DNA assessed as decrease in absorptivity of visible maxima of compound at 1:1 to 16:1 compound to DNA ratio by UV-visible spectra analysis; assay type: nucleic-acid assay; settings: Bos taurus
Procedure, shortened: (§2)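 Calf thymus DNA stock sonicated on ice to limit precipitation of the complex. DNA concentration was taken from the supplier's phosphorus content. UV-visible spectra were recorded.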

Calf thymus DNA [11] = test: Binding affinity to calf thymus DNA assessed as bathochromatic shift at 1:1 to 16:1 compound to DNA ratio by UV-visible spectra analysis; assay type: nucleic-acid assay; settings: Bos taurus; procedure, shortened: as §2
P388 [12] = test: Antitumor activity against mouse P388 cells allografted in mouse assessed as change in survival time at 4 mg/kg, ip qd administered for 9 days relative to control; assay type: functional; settings: route intraperitoneal
Mus musculus [13] = test: Acute toxicity in mouse allografted with mouse P388 cells assessed as survival less than 5 days at 0.06 to 4 mg/kg, ip qd; assay type: organism-based; set-up: dose 0.06-4 mg/kg, route intraperitoneal; settings: in vivo, 120 h
Procedure, shortened: (§3)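 BDF or CDF mice were implanted ip with 10^6 P-388 lymphocytic leukemia cells on day 0 and dosed ip on days 1-9. Acute toxic drug deaths were scored as survival of less than 5 days after the start of treatment. Testing was done by the NCI Drug Research and Development Program.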

P388 [14] = test: Antitumor activity against mouse P388 cells allografted in mouse assessed as increase in survival time at 0.12 mg/kg, ip qd administered for 9 days relative to control; assay type: functional; settings: route intraperitoneal
P388 [15] = test: Antitumor activity against mouse P388 cells allografted in mouse assessed as increase in survival time at 1.56 mg/kg, ip qd administered for 9 days relative to control; assay type: functional; settings: route intraperitoneal
P388 [16] = test: Antitumor activity against mouse P388 cells allografted in mouse assessed as increase in survival time at 75 mg/kg, ip qd administered for 9 days relative to control; assay type: functional; settings: route intraperitoneal
P388 [17] = test: Antitumor activity against mouse P388 cells allografted in mouse assessed as increase in survival time at 25 mg/kg, ip qd administered for 9 days relative to control; assay type: functional; settings: route intraperitoneal
P388 [18] = test: Antitumor activity against mouse P388 cells allografted in mouse assessed as increase in survival time at 3.12 mg/kg, ip qd administered for 9 days relative to control; assay type: functional; settings: route intraperitoneal
Calf thymus DNA [19] = test: Binding affinity to calf thymus DNA assessed as increase in melting temperature at 1.63 x 10^-5 M by UV spectrophotometric analysis; assay type: nucleic-acid assay; settings: Bos taurus
P388 [20] = test: Antitumor activity against mouse P388 cells allografted in mouse assessed as increase in survival time at 6.25 mg/kg, ip qd administered for 9 days relative to control; assay type: functional; settings: route intraperitoneal
Mus musculus [21] = test: Acute toxicity in mouse allografted with mouse P388 cells assessed as survival less than 5 days at 1.56 to 75 mg/kg, ip qd; assay type: organism-based; set-up: dose 1.56-75 mg/kg, route intraperitoneal; settings: in vivo, 120 h; procedure, shortened: as §3
P388 [22] = test: Antitumor activity against mouse P388 cells allografted in mouse assessed as increase in survival time at 12.5 mg/kg, ip qd administered for 9 days relative to control; assay type: functional; settings: route intraperitoneal
P388 [23] = test: Antitumor activity against mouse P388 cells allografted in mouse assessed as increase in survival time at 50 mg/kg, ip qd administered for 9 days relative to control; assay type: functional; settings: route intraperitoneal
Calf thymus DNA [24] = test: Binding affinity to calf thymus DNA assessed as increase in melting temperature at 1.54 x 10^-5 M by UV spectrophotometric analysis; assay type: nucleic-acid assay; settings: Bos taurus
Mus musculus [25] = test: Acute toxicity in mouse allografted with mouse P388 cells assessed as survival less than 5 days at 1.56 to 50 mg/kg, ip qd; assay type: organism-based; set-up: dose 1.56-50 mg/kg, route intraperitoneal; settings: in vivo, 120 h; procedure, shortened: as §3
P388 [26] = test: Antitumor activity against mouse P388 cells allografted in mouse assessed as increase in survival time at 2 mg/kg, ip qd administered for 9 days relative to control; assay type: functional; settings: route intraperitoneal
Calf thymus DNA [27] = test: Binding affinity to calf thymus DNA assessed as increase in melting temperature at 2 x 10^-5 M by UV spectrophotometric analysis; assay type: nucleic-acid assay; settings: Bos taurus

Row | Structure (SMILES) | inhibition (L1210 [1]) | inhibition (L1210 [2]) | T/C (P388 [4]) | T/C (P388 [5]) | EC50 (L1210 [6]) | T/C (P388 [7]) | T/C (P388 [8]) | EC50 (L1210 [9]) | Activity (Calf thymus DNA [10]) | Activity (Calf thymus DNA [11]) | T/C (P388 [12]) | Activity (Mus musculus [13]) | T/C (P388 [14]) | T/C (P388 [15]) | T/C (P388 [17]) | T/C (P388 [18]) | T/C (P388 [20]) | T/C (P388 [22]) | T/C (P388 [23]) | further results
1 | COc1cccc2c1C(=O)c1c(O)c3c(c(O)c1C2=O)C[C@@](O)(C(=O)O)C[C@@H]3O | inactive | inactive | – | – | – | – | – | – | – | – | – | – | – | – | – | – | – | – | – | –
2 | COc1cccc2c1C(=O)c1c(O)c3c(c(O)c1C2=O)C[C@@](O)(C(=O)CO)C[C@@H]3O[C@H]1C[C@H](N)[C@H](O)[C@H](C)O1 [DOXORUBICIN] | – | – | 212 | 182 | 800 nM | 162 | 139 | 900 nM | Active | Active | 71 | Non-toxic | 156 | – | – | – | – | – | – | ΔTm (Calf thymus DNA [3]): 17.8 °C
3 | COC(=O)[C@]1(O)Cc2c(O)c3c(c(O)c2[C@@H](O)C1)C(=O)c1c(OC)cccc1C3=O | inactive | inactive | – | – | – | – | – | – | – | – | – | – | – | – | – | – | – | – | – | –
4 | COC(=O)[C@]1(O)Cc2c(O)c3c(c(O)c2[C@@H](O[C@H]2C[C@H](N)[C@H](O)[C@H](C)O2)C1)C(=O)c1c(OC)cccc1C3=O.Cl | – | – | – | – | 2000 nM | – | – | 900 nM | Active | Active | – | – | – | 107 | 115 | 103 | 108 | 112 | 125 | T/C (P388 [16]): 141; ΔTm (Calf thymus DNA [19]): 12.6 °C; Activity (Mus musculus [21]): Non-toxic
5 | COc1cccc2c1C(=O)c1c(O)c3c(c(O)c1C2=O)C[C@@](O)(C(=O)O)C[C@@H]3O[C@H]1C[C@H](N)[C@H](O)[C@H](C)O1.Cl | – | – | – | – | > 100000 nM | – | – | 65000 nM | Active | Active | – | – | – | 100 | 163 | 107 | 142 | 151 | 151 | ΔTm (Calf thymus DNA [24]): 2.6 °C; Activity (Mus musculus [25]): Non-toxic
6 | COc1cccc2c1C(=O)c1c(O)c3c(c(O)c1C2=O)C[C@@](O)(C(C)=O)C[C@@H]3O[C@H]1C[C@H](N)[C@H](O)[C@H](C)O1 [DAUNORUBICIN] | – | – | 157 | 150 | 300 nM | 142 | 112 | 300 nM | Active | Active | 96 | Non-toxic | 130 | – | – | – | – | – | – | T/C (P388 [26]): 150; ΔTm (Calf thymus DNA [27]): 16.8 °C
